Source: ChEMBL document CHEMBL1134661, “N-Benzylpolyamines as vectors of boron and fluorine for cancer therapy and imaging: synthesis and biological evaluation” (J Med Chem, 2001)
“And” between values parts separate entries of the source, which are not always exact repeats. Equal values may be shown once.

Assays:
[1] = test system: 3LL cell line; test: Effect on the growth of 3LL cells by DFMO pretreatment at 48 hr incubation; assay type: functional, cell-based; conditions: Mus musculus
Summary of the method: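 3LL cells given 5 mM DFMO 24 h after seeding for a 24 h preincubation, then 48 h with spermidine or derivative; MTT readout; growth expressed relative to cells treated with DFMO only; mean ± SEM.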

[2] = test system: CHO; test: Compound was tested for accumulation in CHO cells by HPLC at 50 uM dose; assay type: functional, Cricetulus griseus
Summary of the method: (§1)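 CHO or polyamine-transport-deficient CHO-MG cells (proline 2 µg/mL added for CHO-MG), RPMI 1640 with 10% FCS, 37 °C, 5% CO2; seeded at 5 × 10⁴ cells/mL, derivative added 24 h later for 24 h; trypsin/EDTA harvest, three PBS washes, sonication in 0.2 N perchloric acid; derivative measured by ion-pair reversed-phase HPLC with o-phthalaldehyde/N-acetylcysteine fluorescence; per mg protein (Folin); mean ± SD.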

[3] = test system: 3LL cell line; test: spermidine levels in 3LL cells after the treatment of 250 uM of Compound; assay type: functional, cell-based; conditions: Mus musculus
Summary of the method: (§2)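 3LL cells incubated 24 h with derivative, some after 24 h pretreatment with 5 mM DFMO; perchloric acid extracts analyzed for putrescine, spermidine and spermine by ion-pair reversed-phase HPLC with o-phthalaldehyde post-column fluorescence, normalized to protein (Folin); mean ± SD.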

[4] = test system: 3LL cell line; test: accumulation of compound in 3LL cells was measured with DFMO by HPLC at 50 uM dose; assay type: functional, Mus musculus
Summary of the method: (§3)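 3LL cells exposed 24 h to derivative, BSH or BPA, with or without prior 24 h incubation with 5 mM DFMO; intracellular drug measured by ion-pair reversed-phase HPLC with o-phthalaldehyde fluorescence, or cellular boron by ICP-AES, per mg protein; mean ± SD; Student's t-test, p < 0.01.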

[5] = test system: 3LL cell line; test: spermine levels in 3LL cells after the treatment of 250 uM of Compound; assay type: functional, cell-based; conditions: Mus musculus; summary of the method: as §2
[6] = Compound was tested for accumulation of (50 uM) boronated polyamines in murine B16 melanoma cells ncubated with 5 mM DFMO; assay type: functional
Summary of the method: (§4)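 Rat C6, human U251 glioblastoma or murine B16 melanoma cells exposed 24 h to 50 µM boron-containing derivative, either directly or after 24 h preincubation with 5 mM DFMO; washed cells sonicated in 0.2 N perchloric acid, derivative quantified by ion-pair reversed-phase HPLC with o-phthalaldehyde fluorescence detection, normalized to protein; mean ± SD.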

[7] = test system: 3LL cell line; test: spermine levels in 3LL cells after the treatment of 50 uM of Compound; assay type: functional, cell-based; conditions: Mus musculus; summary of the method: as §2
[8] = test system: 3LL cell line; test: putrescine levels in 3LL cells after the treatment of 250 uM of Compound; assay type: functional, cell-based; conditions: Mus musculus; summary of the method: as §2
[9] = test system: CHO-MG; test: Compound was tested for accumulation in CHO-MG cells by HPLC at 50 uM dose; assay type: functional, Cricetulus griseus; summary of the method: as §1
[10] = test system: 3LL cell line; test: accumulation of compound in 3LL cells was measured with DFMO by ICP-AES at 50 uM dose; assay type: functional, Mus musculus; summary of the method: as §3
[11] = test system: 3LL cell line; test: accumulation of compound in 3LL cells was measured without DFMO by ICP-AES at 50 uM dose; assay type: functional, Mus musculus; summary of the method: as §3
[12] = test system: 3LL cell line; test: accumulation of compound in 3LL cells was measured without DFMO by HPLC at 10 uM dose; assay type: functional, Mus musculus; summary of the method: as §3
[13] = test system: U-251; test: Compound was tested for accumulation of (50 uM) boronated polyamines in human U251 glioblastoma cells incubated with 5 mM DFMO; assay type: functional; summary of the method: as §4
[14] = test system: 3LL cell line; test: Effect on the growth of 3LL cells was evaluated using an MTT assay at 48 hour incubation; assay type: functional, cell-based; conditions: Mus musculus
[15] = Compound was tested for accumulation of (50 uM) boronated polyamines in murine B16 melanoma cells; assay type: functional; summary of the method: as §4
[16] = test system: 3LL cell line; test: spermidine levels in 3LL cells after the treatment of 50 uM of Compound; assay type: functional, cell-based; conditions: Mus musculus; summary of the method: as §2
[17] = test system: 3LL cell line; test: Effect on the growth of 3LL cells was evaluated using an MTT assay at 72 hour incubation; assay type: functional, cell-based; conditions: Mus musculus
[18] = test system: 3LL cell line; test: accumulation of compound in 3LL cells was measured without DFMO by HPLC at 50 uM dose; assay type: functional, Mus musculus; summary of the method: as §3
[19] = molecular target: Nucleic Acid; test: (§5) DNA binding affinity (conc to decrease the fluorescence of the ethidium bromide-DNA complex by 50%); assay type: nucleic-acid assay, Bos taurus
[20] = Compound was tested for accumulation of (50 uM) boronated polyamines in rat C6 glioblastoma cells incubated with 5 mM DFMO; assay type: functional; summary of the method: as §4
[21] = test system: 3LL cell line; test: accumulation of compound in 3LL cells was measured with DFMO by HPLC at 10 uM dose; assay type: functional, Mus musculus; summary of the method: as §3
[22] = Compound was tested for accumulation of (50 uM) boronated polyamines in rat C6 glioblastoma cells; assay type: functional; summary of the method: as §4
[23] = test system: U-251; test: Compound was tested for accumulation of (50 uM) boronated polyamines in human U251 glioblastoma cells; assay type: functional; summary of the method: as §4
[24] = test system: 3LL cell line; test: accumulation of compound in 3LL cells was measured without DFMO by HPLC at 250 uM dose; assay type: functional, Mus musculus; summary of the method: as §3
[25] = test system: 3LL cell line; test: accumulation of compound in 3LL cells was measured with DFMO by HPLC at 250 uM dose; assay type: functional, Mus musculus; summary of the method: as §3
[26] = test system: CHO; test: Compound was tested for accumulation in CHO cells by HPLC at 250 uM dose; assay type: functional, Cricetulus griseus; summary of the method: as §1
[27] = molecular target: Nucleic Acid; test: as §5; assay type: nucleic-acid assay
[28] = test system: CHO-MG; test: Compound was tested for accumulation in CHO-MG cells by HPLC at 250 uM dose; assay type: functional, Cricetulus griseus; summary of the method: as §1
[29] = test system: 3LL cell line; test: accumulation of compound in 3LL cells was measured without DFMO by HPLC at 1 uM dose; assay type: functional, Mus musculus; summary of the method: as §3
[30] = test system: 3LL cell line; test: accumulation of compound in 3LL cells was measured with DFMO by HPLC at 1 uM dose; assay type: functional, Mus musculus; summary of the method: as §3
[31] = test system: CHO; test: Compound was tested for accumulation in CHO cells by HPLC at 10 uM dose; assay type: functional, Cricetulus griseus; summary of the method: as §1
[32] = test system: 3LL cell line; test: spermine levels in 3LL cells after the treatment of 1 uM of Compound; assay type: functional, cell-based; conditions: Mus musculus; summary of the method: as §2
[33] = test system: 3LL cell line; test: spermine levels in 3LL cells after the treatment of 10 uM of Compound; assay type: functional, cell-based; conditions: Mus musculus; summary of the method: as §2

| SMILES | IC50 [19] | IC50 [1] | Accumulation [2] | Activity [4] | Level (nM (mg of protein)-1) [7] | Activity [10] | Activity [11] | Activity [12] | IC50 [14] | Accumulation [15] | Level (nM (mg of protein)-1) [16] | IC50 [17] | Activity [18] | Activity [21] | Accumulation [23] | other results |
| --- | --- | --- | --- | --- | --- | --- | --- | --- | --- | --- | --- | --- | --- | --- | --- | --- |
| CC1(C)COB(c2ccc(CN(CCCN)CCCCN)cc2)OC1.Cl |  | > 10 µM |  | 0.98 nM (mg of protein)-1 | 7.4 | 1.83 nM (mg of protein)-1 | 3.46 nM (mg of protein)-1 |  | > 1000 µM | 0.92 nM (mg of protein)-1 and 0.45 nM (mg of protein)-1 | 8.92 | > 1000 µM | 2.6 nmol/mg protein |  | 2.12 nM (mg of protein)-1 and 1.79 nM (mg of protein)-1 | Activity [24]: 3.35 nM (mg of protein)-1; Activity [25]: 2.55 nM (mg of protein)-1; Accumulation [26]: 5.05 nM (mg of protein)-1; IC50 [27]: 102 µM; Accumulation [28]: 3.84 nM (mg of protein)-1; Accumulation [22]: 2.92 nM (mg of protein)-1 and 2.5 nM (mg of protein)-1 |
| Cl.NCCCCNCCCNCc1ccccc1 | 107 µM | 11.9 µM | 17.58 nM (mg of protein)-1 |  |  |  |  | 9 nM (mg of protein)-1 | 31 µM |  |  | 9.3 µM |  | 23.67 nM (mg of protein)-1 |  | Level (nM (mg of protein)-1) [33]: 7.23 |

Continued by falling IC50 [19], values first:

| IC50 [19] | SMILES | IC50 [1] | Accumulation [2] | Activity [4] | Level (nM (mg of protein)-1) [7] | Activity [10] | Activity [11] | Activity [12] | IC50 [14] | Accumulation [15] | Level (nM (mg of protein)-1) [16] | IC50 [17] | Activity [18] | Activity [21] | Accumulation [23] | other results |
| --- | --- | --- | --- | --- | --- | --- | --- | --- | --- | --- | --- | --- | --- | --- | --- | --- |
| 1380 µM | Cl.NCCCCNCc1ccc(B(O)O)cc1 | > 50 µM | 5.76 nM (mg of protein)-1 | 8.44 nM (mg of protein)-1 | 7.52 | 6.73 nM (mg of protein)-1 | 1.29 nM (mg of protein)-1 | 0.52 nM (mg of protein)-1 | > 1000 µM | 5.77 nM (mg of protein)-1 | 1.07 | > 1000 µM | 1.32 nmol/mg protein | 3.37 nM (mg of protein)-1 | 0.21 nM (mg of protein)-1 | Level (nM (mg of protein)-1) [3]: 2.28; Level (nM (mg of protein)-1) [5]: 7.66; Accumulation [6]: 20.41 nM (mg of protein)-1; Level (nM (mg of protein)-1) [8]: 1.31; Accumulation [9]: 0.51 nM (mg of protein)-1; Accumulation [13]: 0.22 nM (mg of protein)-1; Accumulation [20]: 0.41 nM (mg of protein)-1; Activity [22]: 0.09 nM (mg of protein)-1 |
| 341 µM | Cl.NCCCCNCCCNCc1ccc(F)cc1 | 0.5 µM |  |  |  |  |  | 12.87 nM (mg of protein)-1 | 4.7 µM |  |  | 2.3 µM |  |  |  | Activity [29]: 5.51 nM (mg of protein)-1; Activity [30]: 12.19 nM (mg of protein)-1; Accumulation [31]: 9.4 nM (mg of protein)-1; Level (nM (mg of protein)-1) [32]: 8.25 |
| 98 µM | NCCCCNCCCN [SPERMIDINE] |  |  |  |  |  |  |  |  |  |  |  |  |  |  |  |
